FLuc act counter: affects firefly luciferase, flagging false hits in luciferase stimulation screens; ATPlite luciferase biochemical, luminescence, 10 min; 0 = ATP-free wells, 1 = DMSO control; P08659; 200,000 tested, under 10 active; activation factor at 10 µM;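 active means luciferase activation factor, scaled between plate controls, of at least 2 with compound at 10 µM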
Target sequence (P08659 whole entry, looked up): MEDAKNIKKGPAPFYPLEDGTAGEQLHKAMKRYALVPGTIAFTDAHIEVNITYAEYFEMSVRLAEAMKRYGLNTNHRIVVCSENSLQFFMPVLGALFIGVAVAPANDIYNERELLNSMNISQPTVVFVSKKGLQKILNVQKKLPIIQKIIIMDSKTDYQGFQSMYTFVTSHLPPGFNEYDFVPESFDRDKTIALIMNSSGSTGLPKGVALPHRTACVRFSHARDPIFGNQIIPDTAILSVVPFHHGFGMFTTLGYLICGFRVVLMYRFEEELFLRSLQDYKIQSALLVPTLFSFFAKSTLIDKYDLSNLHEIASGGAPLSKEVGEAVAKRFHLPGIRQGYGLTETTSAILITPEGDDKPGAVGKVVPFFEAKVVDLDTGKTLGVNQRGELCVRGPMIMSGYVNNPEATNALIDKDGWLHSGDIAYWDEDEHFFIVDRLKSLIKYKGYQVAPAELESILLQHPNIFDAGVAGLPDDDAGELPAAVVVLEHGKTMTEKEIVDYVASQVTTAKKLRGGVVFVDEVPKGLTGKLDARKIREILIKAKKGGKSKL
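Assay system – cell-free luciferase reagent · Medium – PBS-based ATP solution · Dosing – test compounds dosed from 2 mM stocks in 100% DMSO · Timing – 10 min, room temperature · Technique – light output (luminescence) · Measure – luminescence gain marking luciferase activators · Controls – No-ATP low control, compound-free enzyme-plus-ATP high control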
PPC-1+TRAIL kill: compounds killing PPC-1 cancer cells with TRAIL present (potentiator screen, no TRAIL-free arm); PPC-1 cells + TRAIL, ATPLite viability luminescence; cell killing (% activity), % at 4 µM or 5 µM; 220,000 tested, 0.41% active; AID 1443;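 active means cell killing above 50% in the first pass at 4 µM, then a duplicate retest at 5 µM averaging 50% or more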
FLuc inh counter: counter-screen for luciferase assay inhibitors: firefly luciferase inhibition. ATPLite firefly luciferase biochemical luminescence, 10 min. 200,000 tested, 1.5% active. inhibition, % at 10 µM;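 active means inhibition above about 50% when tested at 10 µM, limit read from the data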
TRAIL sens C8: caspase-8 TRAIL sensitization; NB7+C8 cells + TRAIL, ATPlite viability luminescence; AID 624354; 360,000 tested, 1% active; inhibition (viability loss, TRAIL sensitization), % at 10 µM;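 active means compounds causing at least 50% loss of cell viability in the single-dose screen, relative to plate controls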
Hits are given with their value; n = inactive; x = no result given. Most compounds without a hit are left out; they make up all but 1.6% or so of the library.

SMILES	FLuc act counter	PPC-1+TRAIL kill	FLuc inh counter	TRAIL sens C8
CCC(=O)Nc1cccc(-c2ccc(N3CCCCC3)nn2)c1	x	x	x	83.2
Cc1ccc(/C=C/C(=O)Nc2sc3c(c2C#N)CCCC3)o1	n	n	n	n
O=C(Nc1ccc2c(c1)OCO2)c1ccc(Cl)cc1Cl	x	x	x	71.1
COc1ccc(Nc2nc3ccccc3n2C)cc1	x	x	x	n
Cc1ccc(C(=O)OCn2ncc(Cl)c(Cl)c2=O)cc1	n	n	n	94
O=[N+]([O-])c1cccnc1N/N=C/c1ccccc1O	n	n	n	50.7
O=C(Nc1ccc2[nH]ncc2c1)c1ccccc1	x	x	x	n
Cc1ccc(C(=O)N/N=C\C=C\c2ccccc2[N+](=O)[O-])cn1	n	n	n	n
COc1cc(NC(=O)c2ccccc2)cc(OC)c1	n	n	n	n
C=C(C)CN=CC1(C)CCC(C)=CO1 (configuration not stated)	x	x	x	n
Cc1ccc(C(=O)N/N=C\c2ccccc2[N+](=O)[O-])cn1	n	x	78.0	51.8
COc1ccc(/C(N)=N/OC(=O)CC2CCCCC2)cc1OC	x	x	x	73
CC(C)(C)OC(=O)NCCCC[C@H](NC(=O)c1[nH]cnc1C(=O)N[C@@H](Cc1ccccc1)C(=O)OC(C)(C)C)C(=O)OC(C)(C)C	x	n	x	57.6
C[C@H]1CN([C@@H](C)CO)C(=O)CCCn2nncc2CO[C@@H]1CN(C)S(=O)(=O)c1ccc(-n2cccn2)cc1	x	x	x	n
CCOC(=O)c1ccc(OCC(=O)c2ccc(O)cc2O)cc1	n	n	59.2	n
O=C(CSc1nnc(COc2ccc(Cl)cc2)o1)N(c1ccccc1)C1CCS(=O)(=O)C1 (configuration not stated)	x	x	x	n
COCCn1c(C)cc(C2=NNC(=Nc3ccc(OC)cc3)SC2)c1C	n	n	n	n
Cc1ccc(NC(=O)CSc2nc(O)c(Cc3ccccc3)c(=O)n2-c2ccccc2)cc1	n	n	n	n
CCOc1ccc(C(=O)Nc2ccc3[nH]ncc3c2)cc1	x	x	x	71.5
CC(C)c1nc(CNC(=O)C2CCC(=O)N(CCc3ccc(Cl)cc3)C2)no1 (configuration not stated)	x	x	x	n
C=CCn1c(/N=C/c2ccc3c(c2)OCO3)nc2ccccc21	n	n	71.6	n
Cc1c(-c2ccc(Br)cc2)nc2ccccn12	n	n	n	n
COc1cccc2[nH]c3ccccc3c(=O)c12	x	x	x	n
O=C(Nc1ccc(Oc2c(F)c(F)c(F)c(F)c2F)cc1)OC1CCN2Cc3ccccc3N=C12 (configuration not stated)	x	n	x	69.2
Nc1nc(-c2ccc(NC(=O)c3ccco3)cc2)cs1	x	x	x	73.5
SMILES	FLuc act counter	PPC-1+TRAIL kill	FLuc inh counter	TRAIL sens C8
Cc1ccc(C=Nc2ccccc2C#N)s1	n	n	75.7	n
Oc1ccc(/C=N/Nc2cccc3cccnc23)c(O)c1	n	n	n	n
CC(C)(C)c1ccc(C(=O)N/C(N)=N/c2nc3ccccc3o2)cc1	n	n	n	n
CNc1c2cccc(C)c2nc2c(C(=O)NCCN(C)C)cccc12	x	x	x	74
CNC(=O)COC(=O)c1ccc(-c2nc3ccccc3s2)s1	n	66.3	80.8	n
Brc1ccc(-c2nc(-c3ccccn3)no2)o1	n	n	73.9	n
COc1ccc(C(=O)Nc2ccc3[nH]ncc3c2)cc1	x	x	x	75.3
Cc1cc(C(=O)COC(=O)C(C)NC(N)=O)c(C)n1Cc1ccco1 (configuration not stated)	n	n	66.9	n
Cc1ccc(-c2cc(C(=O)N/N=C/c3cccnc3)c3ccccc3n2)cc1C	x	x	x	61.3
CCOc1ccc(-c2nnc(-c3ccc(OC)cc3)o2)cc1	n	n	n	n
COc1ccc(C(=O)Nc2ccc3oc(-c4cccc(F)c4)nc3c2)cc1OC	n	n	n	n
Cc1ccc(C(=O)O/N=C(\N)Cc2cccs2)cc1[N+](=O)[O-]	x	x	x	n
CC(C)C[C@H](NC(=O)c1[nH]cnc1C(=O)N[C@@H](Cc1ccccc1)C(=O)OCc1ccccc1)C(=O)OCc1ccccc1	x	x	x	n
CCC(=NCc1ccccc1)c1c(C(F)(F)F)[nH]n(-c2nc3ccccc3s2)c1=O	n	n	n	n
COc1ccccc1C(=O)Nc1ccc2oc(-c3ccc(F)cc3)nc2c1	n	53	n	n
COc1ccccc1/C=N/NC(=O)c1cccc2ccccc12	x	x	x	n
CCC(C)Sc1ccc(-c2nc3ccc(C)cn3c2NCc2ccccc2)cc1OC (configuration not stated)	x	x	x	n
Cc1ccccc1CS(=O)(=O)c1ncc(Cl)c(C(=O)Nc2ccc(F)cc2)n1	x	x	x	91.7
Cn1nnnc1Sc1ncnc2scc(-c3ccc([N+](=O)[O-])cc3)c12	x	x	x	n
COc1ccc(-c2cc(C(=O)O)nc3ccc4ccccc4c23)cc1OC	n	n	65.1	n
Cc1ccc([N+](=O)[O-])cc1NC(=O)c1ccc2c(c1)OCO2	n	n	n	n
COc1cccc(N2CCN(c3ncnc4c3[nH]c3ccccc34)CC2C)c1 (configuration not stated)	n	n	n	x
Cc1ccc(/C=C/C(=O)Nc2ccc(N(C)C)cc2)o1	n	n	66.6	n
COc1ccc2[nH]c(=O)c(CN(C(=O)C(C)C)c3ccccc3OC)cc2c1	x	x	x	n
CCN1/C(=C/c2ccc3cc(C)ccc3[n+]2CC)Sc2cc(C)c(C)cc21	n	n	n	n
SMILES	FLuc act counter	PPC-1+TRAIL kill	FLuc inh counter	TRAIL sens C8
Cc1cc(N(C)C)ccc1N=Nc1ccc2ncccc2c1	x	n	x	n
COc1ccc(/C=N/n2c(C)nc3ccccc3c2=O)cc1	x	x	x	n
Cc1nnc(SCc2ccc(F)cc2)s1	n	n	n	n
O=c1c(=NNc2ccccc2Cl)c(=O)c2ccccc12	n	n	80.1	76.7
CN1CC(c2ccccc2)C2(SC(=S)N(Cc3ccco3)C2=O)C12C(=O)Nc1ccccc12 (configuration not stated)	n	n	n	50
Cc1ccc(C(=O)Nc2ncc([N+](=O)[O-])s2)cc1	x	x	x	77
Cc1ccc(S(=O)(=O)c2cc(C)cc(S(=O)(=O)Nc3ccc(C(=O)O)cc3)c2C)cc1	x	x	x	n
Cc1ccc(N=Nc2c(C)[nH]n(C(N)=S)c2=O)cc1	n	n	n	n
CCOC(=O)Cc1cc(=O)n2[nH]c(-c3ccc(Cl)cc3)cc2n1	n	n	57	n
Cn1c(=NC(=O)CCl)sc2ccccc21	n	n	n	94.0
CCNC(=S)NNC(=O)c1cc(-c2cccc(OC)c2)nc2ccccc12	n	50.8	83.2	n
CN[C@H]1C[C@H]2c3[nH]c4ccc(-c5cccc(C)c5)cc4c3CCN2C[C@H]1[C@H](C)O	x	x	x	n
Cc1ccc(-c2cn3cccc(C)c3n2)cc1	n	n	69.1	n
CN(C)c1ccc(/C=C(\C#N)c2ccccc2)cc1	x	n	x	n
COCCN(C(=O)COC(=O)C12CC3CC(CC(C3)C1)C2)c1c(N)n(Cc2ccccc2)c(=O)[nH]c1=O	x	x	x	n

Bioassay records (PubChem BioAssay)
